Source: PubChem BioAssay (several laboratories)
T cell HTS = modulators of CD8 T cell-vesicle binding, primary screen, mouse 2C CD8+ T cells, flow cytometry; response (vesicle binding), % at 7 µM; AID 2052, 2009; 2C CD8+ T cell-vesicle binding; hits give low values; actives 0.068% (n = 330,000);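 active = response, share of CD8 T cells binding vesicles, and their 90th percentile fluorescence all below set limits, cut at about 80% in these data, passing the limit was not always enough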;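 also: values below 100% mean blocked vesicle binding to the CD8+ T cells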
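Test system: purified 2C TCR transgenic mouse naive CD8+ T cells. Probe or stimulus: QL9-peptide-loaded Drosophila micro-vesicles bearing Ld, ICAM-1 and B7-1. Incubation: binding step 1.5 h, 37 °C, antibody labelling 20 min, ice. Measured by: flow cytometry of vesicle-bound cells.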
N-glyco inh = increase of ERlucT glycosylation luciferase signal, primary screen, N-linked glycosylation inhibitor project, D54 ERlucT cells, luminescence, set 2; D54 ERlucT glycosylation luciferase reporter, 24 h; percent of 100 nM tunicamycin response; reporter increase, % at 12.5 µM; actives 0.23% (n = 360,000);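 active = mean luciferase reporter signal, scaled so untreated is 0 and the glycosylation-blocking control 100, at or above a set limit in every replicate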;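 also: luciferase carries N-glycosylation sites so blocking glycosylation raises the light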
ALR inh = inhibitors of human ALR sulfhydryl oxidase, primary screen, biochemical, H2O2 detection, HRP-luminol luminescence, single point | purified ALR, DTT oxidation | inhibition, % (no concentration beside the values) | actives 3.8% (n = 290,000);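 active = mean replicate inhibition above about 79%, with every replicate also reaching it, limit read from the data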
Target sequence (P55789 whole entry, looked up): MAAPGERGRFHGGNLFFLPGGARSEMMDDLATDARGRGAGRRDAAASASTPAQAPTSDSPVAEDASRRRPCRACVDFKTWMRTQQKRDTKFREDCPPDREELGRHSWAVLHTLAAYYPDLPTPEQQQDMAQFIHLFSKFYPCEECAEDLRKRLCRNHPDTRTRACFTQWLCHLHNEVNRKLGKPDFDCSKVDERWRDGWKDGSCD
Large screens that a line does not name were inactive. Many of the other results were omitted from the sample, so hits are more common in it than they were.

CC(=O)/C(N)=N/Nc1cccc(Cl)c1	ALR inh 99
COc1ccc(CCNC(=O)CS(=O)Cc2nc(-c3cccs3)oc2C)cc1OC (stereo not given)	ALR inh 99
Cc1ccc(S(=O)(=O)CCC(=O)Nc2ccccc2N2CCCC2)cc1	ALR inh 99
O=C(C1CCC(CNc2c(N3CCOCC3)c(=O)c2=O)CC1)N1CCN(c2ccccc2)CC1 (stereo not given)	ALR inh 87.5
COc1ccc(C(=O)NCCc2ccccc2F)cc1OC1CCN(C(C)=O)CC1	none
Clc1ccc(SCc2cn3ccccc3n2)cc1	none
C/C(=N\Nc1ccccn1)c1ccc(Br)s1	ALR inh 99
O=C(NCc1ccc(F)cc1)c1cc(C2CCCCN2C(=O)CCc2ccccc2)on1 (stereo not given)	none (no result: T cell HTS, ALR inh)
O=C(Oc1cc2oc(=O)cc(-c3ccccc3)c2cc1Cl)C1CCCCC1	ALR inh 98.5
O=S(=O)(O)c1ccc(N2N=C(c3ccccc3)CC2c2ccccc2)cc1 (stereo not given)	ALR inh 99.1
Cc1cc(NS(=O)(=O)c2ccc(NC(=O)CSc3nc4ncc(Br)cc4[nH]3)cc2)nc(C)n1	ALR inh 98.8
COc1ccc(Br)cc1S(=O)(=O)NCc1ccccn1	none
COc1ccc(/C=N/NC(=O)c2cc(C34CC5CC(CC(C5)C3)C4)[nH]n2)cc1OC	none
CCN(CC)S(=O)(=O)c1cccc(C(=O)N/N=C/c2cc(OC)c(O)c(OC)c2)c1	ALR inh 99
CCOC(=O)CC(=O)Nc1ccc(C(=O)OCC)cc1	none
CCOc1ccc(C(=O)NCC2CCCN2S(=O)(=O)c2cccs2)cc1 (stereo not given)	none (no result: ALR inh)
O=C(CCN1C(=O)COc2ccccc21)NCc1cccs1	none
COc1ccccc1OCC(=O)Nc1ccc(S(=O)(=O)N(C)c2ccccc2)cc1	none
CCCN=C1N(C)C[C@@H]2[C@@H]3C(=O)N(C)C(=O)[C@@H]3[C@](Cc3ccccc3)(C(=O)OC)N12	none (no result: T cell HTS, ALR inh)
Cc1ccc2c(c1)C(c1ccccc1)N(C(=O)c1cccc([N+](=O)[O-])c1)CC(=O)N2 (stereo not given)	none
O=C(COC(=O)c1cc(Cl)ccc1O)Nc1cc(C(F)(F)F)ccc1N1CCOCC1	none
CCOC(=O)C1CCCc2c1[nH]c1ccc(Cl)cc21 (stereo not given)	none
CCOC(=O)c1nc(NNC(=O)c2ccc([N+](=O)[O-])cc2)sc1C	ALR inh 99.2
O=C(O)c1ccc(Sc2nnc(-c3cccc(Br)c3)o2)c([N+](=O)[O-])c1	ALR inh 98.6
COc1ccc(NC(=O)CSCC(=O)NCCc2ccccn2)cc1	ALR inh 98
CCOc1ccc(CNC(=O)Cn2nc(C)c3c(C)n(-c4ccc(C)cc4)nc3c2=O)cc1	none
O=C(CSc1nnc(-c2ccco2)o1)Nc1c(F)cccc1F	none (no result: ALR inh)
O=C1ON=C(c2ccccc2)/C1=C/c1ccccc1	none (no result: ALR inh)
CNC(=S)N/N=C/c1ccc(C(C)C)cc1	none
CCN(CC(=O)Nc1c(F)cccc1F)C(=O)CCNS(=O)(=O)c1ccc(C)c(C)c1	none
CCc1ccc(Oc2nnnn2-c2ccc(C(N)=O)cc2)cc1	none
O=C1CCCC2=C1C(c1ccc3c(c1)OCO3)c1c([nH]n(-c3ccccc3)c1=O)N2 (stereo not given)	none
COc1ccc(/C=N/NC(=O)C(N)=O)c(OC)c1OC	none
COc1ccc(-c2cc(C(=O)O)[nH]n2)cc1OC	none
Oc1ccc(Br)cc1/C=N/n1c(COc2ccccc2)n[nH]c1=S	none
NC(=O)C1CCCCc2c1[nH]c1ccc(Cl)cc21 (stereo not given)	ALR inh 97.8
COc1ccc(OC)c(NC(=O)c2ccc(-c3cccs3)cc2)c1	none
COc1cc(SC)ccc1C(=O)N1CCN(c2ccccc2F)CC1	none
O=C(CN1C(=O)CCC1=O)Nc1nc(-c2ccccn2)cs1	none
O=C(O)C1CCC(Cn2c(SCc3cc(=O)n4cc(Cl)ccc4n3)nc3ccsc3c2=O)CC1 (stereo not given)	T cell HTS 24.9
Cn1c(CSCc2ccc(Cl)c(Cl)c2)n[nH]c1=S	ALR inh 90
Cc1n[nH]c(=S)n(NC(=O)/C=C/C(=O)Nn2c(=S)[nH]nc(C)c2=O)c1=O	none (no result: T cell HTS, ALR inh)
COc1ccc(/C=N/NC(=O)c2[nH]c3ccc(Br)cc3c2-c2ccccc2)c(C(=O)O)c1OC	none (no result: ALR inh)
Cc1c(NC(=O)CN2CCN(c3ccc([N+](=O)[O-])cc3)CC2)c(=O)n(-c2ccccc2)n1C	none
CN(Cc1ccc(OC(F)F)cc1)C(=O)/C=C/c1ccc(S(=O)(=O)N2CCOCC2)cc1	none (no result: ALR inh)
O=C(CSc1nnc(CNC(=O)c2cccs2)o1)Nc1cccc(C(F)(F)F)c1	none
COc1ccc(/C=N/NC(=O)c2[nH]c3ccc(Cl)cc3c2-c2ccccc2)c(C(=O)O)c1OC	ALR inh 97.5
